Reference: ChEMBL document CHEMBL2440054, “Largazole Arrests Cell Cycle at G1 Phase and Triggers Proteasomal Degradation of E2F1 in Lung Cancer Cells” (ACS Med Chem Lett, 2013)
The source made the active and inactive calls. The rule behind the calls is not given here.

Tests used:
[1] = molecular target: Transcription factor E2F1 (Homo sapiens) (UniProt Q01094); experiment: Induction of E2F1 translocation from nucleus to cytoplasm in human A549 cells at 0.1 uM after 12 to 24 hrs by DAPI staining-based immunofluorescence analysis; assay type: cell-based
How it was run: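 A549 cells given 0.1 μM largazole for 12 to 24 h. Immunofluorescence with anti-E2F1 antibody, nuclei counterstained with DAPI.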

A549 [2] = experiment: Cell cycle arrest in human A549 cells assessed as accumulation at G1 phase at 0.1 uM after 24 hrs by propidium iodide staining-based flow cytometric analysis (reference value: 48.3%); assay type: functional
A549 [3] = experiment: Effect on CDK4 protein expression in human A549 cells at 0.1 uM after 6 to 36 hrs by Western blotting analysis; assay type: functional, cell-based
How it was run: (§1)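 A549 cells exposed to 0.1 μM largazole over a time course, lysed, and Western blotted for cyclin D1, CDK2, CDK4, p21 and p27.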

A549 [4] = experiment: Cell cycle arrest in human A549 cells assessed as accumulation at G1 phase at 0.06 uM after 24 hrs by propidium iodide staining-based flow cytometric analysis (reference value: 48.3%); assay type: functional
[5] = molecular target: Transcription factor E2F1 (Homo sapiens) (UniProt Q01094); experiment: Induction of E2F1 degradation in human 16HBE cells at 0.1 uM after 12 to 24 hrs by Western blotting analysis; assay type: cell-based
How it was run: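 Each cell line (16-HBE, 95D, L78, H1975, H460) treated with 0.1 μM largazole for indicated times. Lysates Western blotted for E2F1.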

NCI-H460 [6] = experiment: Cell cycle arrest in human NCI-H460 cells assessed as accumulation at G2 phase at 0.06 uM after 24 hrs by propidium iodide staining-based flow cytometric analysis (reference value: 9.5%); assay type: functional
A549 [7] = experiment: Induction of apoptosis in human A549 cells assessed as decrease in pro-caspase-3 level at 0.1 uM after 48 hrs by Western blotting analysis; assay type: functional, cell-based
How it was run: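 A549 cells given largazole 0.1 μM for indicated times, lysed, and Western blotted for pro-/cleaved caspase-9, caspase-8, pro-/active caspase-3 and PARP.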

A549 [8] = experiment: Cell cycle arrest in human A549 cells assessed as accumulation at G2 phase at 0.1 uM after 24 hrs by propidium iodide staining-based flow cytometric analysis (reference value: 3.7%); assay type: functional
A549 [9] = experiment: Downregulation of p21 protein expression in human A549 cells at 0.1 uM after 4 hrs by Western blotting analysis in presence of protein synthesis inhibitor cycloheximide; assay type: functional, cell-based
A549 [10] = experiment: Effect on CDK2 protein expression in human A549 cells at 0.1 uM after 6 to 36 hrs by Western blotting analysis; assay type: functional, cell-based; how it was run: as §1
A549 [11] = experiment: Downregulation of E2F1 in human A549 cell cytoplasm at 0.1 uM after 6 to 24 hrs by Western blotting analysis; assay type: functional, cell-based
How it was run: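 A549 cells exposed to 0.1 μM largazole for indicated times. Cytoplasmic and nuclear fractions separated, then Western blotted for E2F1.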

[12] = molecular target: Histone deacetylase 1 (Homo sapiens) (UniProt Q13547); settings: A549, 0.1 uM
[13] = molecular target: Transcription factor E2F1 (Homo sapiens) (UniProt Q01094); experiment: Induction of E2F1 degradation in human A549 cells at 0.1 uM after 12 hrs by Western blotting analysis in presence of proteasome inhibitor MG-132; assay type: cell-based
How it was run: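 A549 cells pretreated 2 h with bortezomib (100 nM) or MG-132 (10 μM), then given largazole 0.1 μM for a further 12 h. Lysates Western blotted for E2F1.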

[14] = Cytotoxicity against human H466 cells after 48 hrs by CCK-8 assay; assay type: functional, cell-based; settings: H466, 48 h
How it was run: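 Cells treated with a range of largazole concentrations for 48 h. Proliferation read by CCK-8 assay; IC50 derived from the concentration series.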

NCI-H460 [15] = experiment: Cell cycle arrest in human NCI-H460 cells assessed as accumulation at S phase at 0.06 uM after 24 hrs by propidium iodide staining-based flow cytometric analysis (reference value: 31.6%); assay type: functional
[16] = molecular target: Transcription factor E2F1 (Homo sapiens) (UniProt Q01094); experiment: Inhibition of E2F1 in human A549 cells assessed as downregulation of DHFR gene expression at 0.1 uM after 6 to 36 hrs by RT-PCR analysis; assay type: cell-based
How it was run: (§2)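 A549 cells given 0.1 μM over a time course. RNA extracted and RT-PCR run with gene-specific primers. Bands quantified by densitometry and normalized to GAPDH.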

[17] = molecular target: Histone deacetylase 1 (Homo sapiens) (UniProt Q13547); settings: NCI-H1975, 0.1 uM
[18] = molecular target: T1, Retinoblastoma-associated protein (Homo sapiens) (UniProt P06400); experiment: Dephosphorylation of Rb in human A549 cells assessed as increase in Rb-E2F1 interaction at 0.1 uM after 8 hrs by immunoprecipitation and Western blotting analysis; assay type: cell-based
T1 sequence (whole entry): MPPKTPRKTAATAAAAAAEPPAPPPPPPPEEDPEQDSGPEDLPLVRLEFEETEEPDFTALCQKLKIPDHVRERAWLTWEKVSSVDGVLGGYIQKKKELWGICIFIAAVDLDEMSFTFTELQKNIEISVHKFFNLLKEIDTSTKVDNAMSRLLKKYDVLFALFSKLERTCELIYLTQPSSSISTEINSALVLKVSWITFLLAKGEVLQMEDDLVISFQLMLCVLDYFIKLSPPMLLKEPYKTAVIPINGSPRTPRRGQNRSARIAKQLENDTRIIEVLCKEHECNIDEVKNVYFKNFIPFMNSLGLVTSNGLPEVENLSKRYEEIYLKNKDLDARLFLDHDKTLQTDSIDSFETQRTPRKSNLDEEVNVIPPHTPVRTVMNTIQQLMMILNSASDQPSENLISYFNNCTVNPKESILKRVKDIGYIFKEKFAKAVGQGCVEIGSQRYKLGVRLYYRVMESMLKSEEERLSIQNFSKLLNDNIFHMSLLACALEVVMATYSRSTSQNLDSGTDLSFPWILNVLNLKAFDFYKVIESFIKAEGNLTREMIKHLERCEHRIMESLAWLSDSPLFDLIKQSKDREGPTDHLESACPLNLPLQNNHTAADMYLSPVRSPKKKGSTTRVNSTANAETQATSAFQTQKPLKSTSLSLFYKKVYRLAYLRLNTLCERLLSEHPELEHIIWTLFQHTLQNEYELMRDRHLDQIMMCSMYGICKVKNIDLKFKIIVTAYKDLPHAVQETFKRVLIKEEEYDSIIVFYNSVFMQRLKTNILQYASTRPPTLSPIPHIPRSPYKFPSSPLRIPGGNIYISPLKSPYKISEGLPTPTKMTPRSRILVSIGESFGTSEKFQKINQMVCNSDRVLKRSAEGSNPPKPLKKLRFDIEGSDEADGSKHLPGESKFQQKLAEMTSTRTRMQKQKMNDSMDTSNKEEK
How it was run: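 A549 cells treated with 0.1 μM largazole for 8 h and lysed. Lysates immunoprecipitated, then Western blotted with the indicated antibodies.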

A549 [19] = experiment: Downregulation of p21 protein expression in human A549 cells at 0.1 uM after 1 hr by Western blotting analysis in presence of protein synthesis inhibitor cycloheximide; assay type: functional, cell-based
[20] = molecular target: Transcription factor E2F1 (Homo sapiens) (UniProt Q01094); experiment: Inhibition of E2F1 in human A549 cells assessed as downregulation of PCNA gene expression at 0.1 uM after 6 to 36 hrs by RT-PCR analysis; assay type: cell-based; how it was run: as §2

Sequence of Transcription factor E2F1 (Homo sapiens) (Q01094 whole entry): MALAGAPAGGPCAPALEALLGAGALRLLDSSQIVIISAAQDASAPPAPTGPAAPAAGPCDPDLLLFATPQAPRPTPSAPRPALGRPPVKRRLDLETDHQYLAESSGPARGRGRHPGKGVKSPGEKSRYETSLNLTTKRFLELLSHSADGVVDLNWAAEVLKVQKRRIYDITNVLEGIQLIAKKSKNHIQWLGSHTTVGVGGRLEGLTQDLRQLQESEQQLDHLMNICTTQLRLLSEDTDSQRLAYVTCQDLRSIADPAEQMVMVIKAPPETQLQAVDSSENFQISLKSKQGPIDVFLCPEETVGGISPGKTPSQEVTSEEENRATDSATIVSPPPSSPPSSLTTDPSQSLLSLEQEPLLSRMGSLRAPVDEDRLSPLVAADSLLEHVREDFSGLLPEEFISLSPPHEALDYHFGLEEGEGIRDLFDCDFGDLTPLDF
Sequence of Histone deacetylase 1 (Homo sapiens) (Q13547 whole entry): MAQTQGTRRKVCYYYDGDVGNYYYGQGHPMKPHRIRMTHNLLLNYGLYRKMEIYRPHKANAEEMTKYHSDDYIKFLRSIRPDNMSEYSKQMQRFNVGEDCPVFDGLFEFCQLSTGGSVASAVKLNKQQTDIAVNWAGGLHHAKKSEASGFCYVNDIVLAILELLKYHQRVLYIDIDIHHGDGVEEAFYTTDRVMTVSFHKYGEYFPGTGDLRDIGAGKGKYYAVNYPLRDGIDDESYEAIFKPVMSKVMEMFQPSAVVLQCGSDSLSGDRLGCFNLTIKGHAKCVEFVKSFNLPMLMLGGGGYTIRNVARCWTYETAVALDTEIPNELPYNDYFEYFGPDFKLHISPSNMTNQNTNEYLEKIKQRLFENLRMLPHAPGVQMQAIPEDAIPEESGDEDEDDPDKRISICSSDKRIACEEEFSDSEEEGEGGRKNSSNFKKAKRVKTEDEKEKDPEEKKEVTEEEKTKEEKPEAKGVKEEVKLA

## CCCCCCCC(=O)SCC/C=C/[C@@H]1CC(=O)NCc2nc(cs2)C2=N[C@@](C)(CS2)C(=O)N[C@@H](C(C)C)C(=O)O1 [LARGAZOLE]
[1]
  Activity: Active
A549 [2]
  Activity: 88.2%
A549 [3]
  Activity: inactive
A549 [4]
  Activity: 90.4%
[5]
  Activity: inactive
NCI-H460 [6]
  Activity: 10.8%
A549 [7]
  Activity: Active
A549 [8]
  Activity: 3.3%
A549 [9]
  Activity: Active
A549 [10]
  Activity: inactive
A549 [11]
  Activity: Active
[12]
  inhibition: Active
[13]
  Activity: inactive
[14]
  IC50: 520 nM
NCI-H460 [15]
  Activity: 10.4%
[16]
  inhibition: Active
[17]
  inhibition: Active
[18]
  Activity: Active
A549 [19]
  Activity: inactive
[20]
  inhibition: Active
